Measurements as given in ChEMBL document CHEMBL5252543, “Ester-prodrugs of ethambutol control its antibacterial activity and provide rapid screening for mycobacterial hydrolase activity” (2017).

Legend:
Format in all cases: functional
Conditions in all cases: 72 h, time 3 day
[1] = tested on: Mycolicibacterium smegmatis; assay: Antimicrobial activity against Mycobacterium smegmatis assessed as bacterial growth inhibition measured after 3 days by multimode plate reader analysis
Procedure, shortened: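 MIC99 in M. smegmatis broth. Compounds serially diluted in Middlebrook media, then diluted 1:1 with M. smegmatis in Middlebrook (final 25 μg/mL to 0.012 μg/mL). Plates grown 72 h at 37 °C, 225 rpm; growth read as A600.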

[2] = tested on: Mycolicibacterium smegmatis; assay: Antimicrobial activity against Mycobacterium smegmatis assessed as bacterial growth inhibition preincubated with PLE for 1 hr measured after 3 days by multimode plate reader analysis
Procedure, shortened: (§1)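 MIC99 in M. smegmatis with esterase pretreatment. The highest-concentration sample (50 μg/mL) was preincubated 1 h at RT with pig liver esterase (0.1 mg/mL), alone or with PMSF (1 mM), before serial dilution and 1:1 mixing with M. smegmatis in Middlebrook (final 25 to 0.012 μg/mL). Growth read as A600 after 72 h at 37 °C, 225 rpm.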

[3] = tested on: Mycolicibacterium smegmatis; assay: Antimicrobial activity against Mycobacterium smegmatis assessed as bacterial growth inhibition preincubated with PLE and PMSF for 1 hr measured after 3 days by multimode plate reader analysis; procedure, shortened: as §1

SMILES	MIC99 [1]	MIC99 [2]	MIC99 [3]
CC[C@@H](COC(=O)C1(C)CC1)NCCN[C@@H](CC)COC(=O)C1(C)CC1.Cl.Cl	13 µg/mL	0.78 µg/mL	25 µg/mL
CC[C@@H](COC(=O)CC(C)C)NCCN[C@@H](CC)COC(=O)CC(C)C.Cl.Cl	6.3 µg/mL	0.2 µg/mL	0.39 µg/mL
CC[C@@H](COC(=O)C(C)C)NCCN[C@@H](CC)COC(=O)C(C)C.Cl.Cl	6.3 µg/mL	0.39 µg/mL	6.3 µg/mL
CC[C@@H](CO)NCCN[C@@H](CC)CO.Cl.Cl [ETHAMBUTOL HYDROCHLORIDE]	0.098 µg/mL	0.098 µg/mL	0.098 µg/mL
CC[C@@H](COC(=O)C1CCCC1)NCCN[C@@H](CC)COC(=O)C1CCCC1.Cl.Cl	6.3 µg/mL	0.098 µg/mL	1.6 µg/mL
CCC(=O)OC[C@H](CC)NCCN[C@@H](CC)COC(=O)CC.Cl.Cl	0.78 µg/mL	0.78 µg/mL	0.78 µg/mL
CC[C@@H](COC(=O)C1CCC1)NCCN[C@@H](CC)COC(=O)C1CCC1.Cl.Cl	3.1 µg/mL	0.39 µg/mL	6.2 µg/mL
CC[C@@H](COC(=O)C(C)(C)C)NCCN[C@@H](CC)COC(=O)C(C)(C)C.Cl.Cl	6.3 µg/mL	0.78 µg/mL	6.3 µg/mL
CCC(CC)C(=O)OC[C@H](CC)NCCN[C@@H](CC)COC(=O)C(CC)CC.Cl.Cl	1.6 µg/mL	0.2 µg/mL	0.78 µg/mL
